MIC and inhibition data for five compounds are collected here from ChEMBL document CHEMBL1124203, “Phosphinic acid inhibitors of D-alanyl-D-alanine ligase” (J Med Chem, 1988).

The structures appear in SMILES notation. ≈ marks a conversion by molar mass, not a printed value. A value given as a limit tells only on which side of the number the result lay.

Assay [1] relates to Pseudomonas aeruginosa. In words: Minimum inhibitory concentration required for inhibition of D-alanyl-D-alanine ligase from Pseudomonas aeruginosa 4279. Type of assay: functional. The procedure, abridged:
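Inocula were subcultured from agar into trypticase soy broth and grown at 35 °C for 20 h, with the Pseudomonas strain shaken at 250 rpm. MIC was taken as the lowest concentration giving no visible growth or fewer than five colonies per inoculation spot.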

Assay [2] concerns Proteus vulgaris. In words: Minimum inhibitory concentration required for inhibition of D-alanyl-D-alanine ligase from proteus vulgaris 2829. Type of assay: functional. Put shortly: (§1)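 Organisms were mostly subcultured from agar into trypticase soy broth, 35 °C for 20 h; Pseudomonas was shaken at 250 rpm. MIC was the lowest concentration giving no visible growth or fewer than five colonies per spot.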

For assay [3], the system named is Escherichia coli. In words: Minimum inhibitory concentration required for inhibition of D-alanyl-D-alanine ligase from Escherichia coli Tem 2+ 4351. Format: functional. Put shortly: as §1
The subject of assay [4] is Enterococcus faecalis. As to the kind of experiment: Minimum inhibitory concentration required for inhibition of D-alanyl-D-alanine ligase from Streptococcus faecalis 2864. Format: functional. Put shortly:
as §1

Assay [5] relates to D-alanine--D-alanine ligase (Enterococcus faecalis). In words: ATP dependent inhibition of D-alanine--D-alanine ligase after 24 hours at 10 uM concentration.
Assay [6] shares this test system. In words: ATP dependent inhibition of D-alanine--D-alanine ligase after 4 hours at 10 uM concentration.
For assay [7], the system named is Salmonella typhimurium. In words: Minimum inhibitory concentration required for inhibition of D-alanyl-D-alanine ligase from Salmonella Typhimurium 3860. Type of assay: functional, Salmonella enterica subsp. enterica serovar Typhimurium. As to conditions: Salmonella enterica. Put shortly:
as §1

Assay [8] relates to Escherichia coli. As to the kind of experiment: Minimum inhibitory concentration required for inhibition of D-alanyl-D-alanine ligase from Escherichia coli 2891. Type of assay: functional. The procedure, abridged: as §1
Assay [9] concerns Escherichia coli. As to the kind of experiment: Minimum inhibitory concentration required for inhibition of D-alanyl-D-alanine ligase from Escherichia coli DC2 4353. Type of assay: functional. Put shortly:
as §1

Assay [10] has as its system Staphylococcus aureus. As to the kind of experiment: Minimum inhibitory concentration required for inhibition of D-alanyl-D-alanine ligase from Staphylococcus aureus 2865. Format: functional. The procedure, abridged: as §1
The subject of assay [11] is Enterobacter cloacae. As to the kind of experiment: Minimum inhibitory concentration required for inhibition of D-alanyl-D-alanine ligase from cloacae 2647. Type of assay: functional. Put shortly:
as §1

Assay [12] concerns Serratia marcescens. In words: Minimum inhibitory concentration required for inhibition of D-alanyl-D-alanine ligase from Serratia marcescens 2840. Format: functional. Put shortly:
as §1

The test system of assay [13] is Klebsiella pneumoniae. In words: Minimum inhibitory concentration required for inhibition of D-alanyl-D-alanine ligase from Klebsiella pneumoniae 4005. Format: functional. The procedure, abridged: as §1
Assay [14] deals with Proteus vulgaris. As to the kind of experiment: Minimum inhibitory concentration required for growth inhibition of proteus vulgaris 2829.
Assay [15] deals with Escherichia coli. As to the kind of experiment: Minimum inhibitory concentration required for growth inhibition of Escherichia coli DC2 4353.
Assay [16] concerns Salmonella typhimurium. As to the kind of experiment: Minimum inhibitory concentration required for growth inhibition of Salmonella Typhimurium 3860. As to conditions: Salmonella enterica subsp. enterica serovar Typhimurium.
Assay [17] concerns Enterobacter cloacae. In words: Minimum inhibitory concentration required for growth inhibition of cloacae 2647.
For assay [18], the system named is Serratia marcescens. In words: Minimum inhibitory concentration required for growth inhibition of Serratia marcescens 2840.
Assay [19] concerns Staphylococcus aureus. As to the kind of experiment: Minimum inhibitory concentration required for growth inhibition of Staphylococcus aureus 2865.
Assay [20] relates to Enterococcus faecalis. As to the kind of experiment: Minimum inhibitory concentration required for growth inhibition of Streptococcus faecalis 2864.
Assay [21] relates to Escherichia coli. As to the kind of experiment: Minimum inhibitory concentration required for growth inhibition of Escherichia coli 2891.
The subject of assay [22] is Pseudomonas aeruginosa. As to the kind of experiment: Minimum inhibitory concentration required for growth inhibition of Pseudomonas aeruginosa 4279.
Assay [23] deals with Klebsiella pneumoniae. In words: Minimum inhibitory concentration required for growth inhibition of Klebsiella pneumoniae 4005.
For assay [24], the system named is Klebsiella pneumoniae. As to the kind of experiment: The inhibition of D-alanyl-D-alanine ligase from Klebsiella pneumoniae 4005 in the presence of F-D-Ala ug/mL. Format: functional.
For assay [25], the system named is Pseudomonas aeruginosa. In words: Minimum inhibitory concentration required for inhibition of D-alanyl-D-alanine ligase from Pseudomonas aeruginosa 4279 in the presence of F-D-Ala ug/mL. Format: functional.
The subject of assay [26] is Enterococcus faecalis. In words: Minimum inhibitory concentration required for inhibition of D-alanyl-D-alanine ligase from Streptococcus faecalis 2864 in the presence of F-D-Ala ug/mL. Format: functional.
The test system of assay [27] is Escherichia coli. As to the kind of experiment: Minimum inhibitory concentration required for inhibition of D-alanyl-D-alanine ligase from Escherichia coli Tem 2+ 4351 in the presence of F-D-Ala ug/mL. Type of assay: functional.

For the compound `CCCCCCCC(CP(=O)(O)[C@@H](C)N)C(=O)O` (some centres undefined), the MIC in the assay with Pseudomonas aeruginosa [1] is over 256 µg/mL; in the assay on Proteus vulgaris [2] it was 128 µg/mL (≈ 458 µM); against Escherichia coli [3] it was 128 µg/mL (≈ 458 µM); with Enterococcus faecalis [4] it was 64 µg/mL (≈ 229 µM); with Salmonella typhimurium [7], 128 µg/mL (≈ 458 µM); in the assay with Escherichia coli [8] it was 128 µg/mL (≈ 458 µM). In addition, the MIC against Escherichia coli [9] was 32 µg/mL (≈ 115 µM); in the assay on Staphylococcus aureus [10] it was 128 µg/mL (≈ 458 µM); in the assay with Enterobacter cloacae [11], 256 µg/mL (≈ 917 µM); against Serratia marcescens [12], over 256 µg/mL; with Klebsiella pneumoniae [13], 64 µg/mL (≈ 229 µM). For the same compound, the results for the inhibition in [5] and in assay [6] were 53% and 75%, respectively.
In the case of `CCC(CP(=O)(O)C(C)N)C(=O)O` (centres undefined), the MIC was 128 µg/mL (≈ 612 µM) against Proteus vulgaris [14]; 8 µg/mL (≈ 38.2 µM) in the assay with Escherichia coli [15]; over 256 µg/mL in the assay on Salmonella typhimurium [16]; 256 µg/mL (≈ 1220 µM) with Enterobacter cloacae [17]; over 256 µg/mL against Serratia marcescens [18]; over 256 µg/mL with Staphylococcus aureus [19]. In addition, the figures for the MIC in the assay with Enterococcus faecalis [20] and in the assay on Escherichia coli [21] were 2 µg/mL (≈ 9.56 µM) and 256 µg/mL (≈ 1220 µM), respectively.
For the compound `CC(N)P(=O)(O)CC(CCCc1ccccc1)C(=O)O` (centres undefined), the MIC is over 256 µg/mL in the assay on Proteus vulgaris [14]; 128 µg/mL (≈ 428 µM) in the assay on Escherichia coli [15]; over 256 µg/mL with Pseudomonas aeruginosa [22]; 128 µg/mL (≈ 428 µM) against Salmonella typhimurium [16]; over 256 µg/mL in the assay on Enterobacter cloacae [17]; over 256 µg/mL in the assay with Serratia marcescens [18]. The MIC against Staphylococcus aureus [19] was determined as 256 µg/mL (≈ 855 µM); in the assay with Klebsiella pneumoniae [23], 256 µg/mL (≈ 855 µM); in the assay with Enterococcus faecalis [20] it was 256 µg/mL (≈ 855 µM); against Escherichia coli [21] it was 128 µg/mL (≈ 428 µM).
With `C[C@@H](CP(=O)(O)[C@@H](C)N)C(=O)O`, the MIC was determined as 128 µg/mL in the assay with Klebsiella pneumoniae [24]; 128 µg/mL (≈ 656 µM) against Pseudomonas aeruginosa [1]; 128 µg/mL with Pseudomonas aeruginosa [25]; 128 µg/mL (≈ 656 µM) in the assay on Escherichia coli [3]; 8 µg/mL in the assay on Enterococcus faecalis [26]; 128 µg/mL (≈ 656 µM) against Enterococcus faecalis [4]. Also, the figures for the MIC with Escherichia coli [27] and against Klebsiella pneumoniae [13] were 128 µg/mL and 128 µg/mL (≈ 656 µM), respectively.
On to `CSC(CP(=O)(O)C(C)N)C(=O)O` (centres undefined), for which the MIC was 4 µg/mL (≈ 17.6 µM) with Proteus vulgaris [14]; 64 µg/mL (≈ 282 µM) in the assay with Escherichia coli [15]; 64 µg/mL (≈ 282 µM) in the assay with Pseudomonas aeruginosa [22]; 128 µg/mL (≈ 563 µM) with Enterobacter cloacae [17]; 256 µg/mL (≈ 1130 µM) with Serratia marcescens [18]; over 256 µg/mL against Staphylococcus aureus [19]. Also, the MIC came to 128 µg/mL (≈ 563 µM) in the assay on Klebsiella pneumoniae [23] and 4 µg/mL (≈ 17.6 µM) against Enterococcus faecalis [20]. In addition, the inhibition in assay [5] and in assay [6] was 96% each time.

A word on the inhibition: it is the drop in the measured response relative to a control, in per cent. High values mean strong suppression, low ones little suppression.
